What was measured:
[1] = tested on: Human immunodeficiency virus 1; assay: (§1) Antiviral activity against HIV1 pNL4-3 infected in human MT4 cells derived from 15 viral passages with 560 nM A-790742 harboring protease L33L/F, K45I, V82L, I84V mutation assessed as reduction in viral cytopathogenicity treated 1 hr post infection measured 5 days post infection by MTT assay relative to wild type HIV1 pNL4-3; format: functional
Method in brief: (§2)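 Selection: MT-4 cells infected with parental pNL4-3 or RF (MOI 0.003, 2 h), then passaged under rising selecting drug whenever supernatant p24 (ELISA) exceeded 10 ng/ml. Passage viruses titred by TCID50 (Spearman-Karber). Assay: 10^6 MT-4 cells infected at MOI 0.003 for 1 h, washed, and seeded at 10^4 cells/well with eight serial dilutions, triplicate, 0.5% DMSO final. Day-5 MTT read-out; EC50 fold-change versus parental wild type.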

[2] = tested on: Human immunodeficiency virus 1; assay: as §1, with “13” for “15”, “400” for “560”, “protease” for “protease L33L/F, K45I,”; format: functional; method in brief: as §2
[3] = tested on: Human immunodeficiency virus 1; assay: as §1, with “9” for “15”, “80” for “560”, “V82V/L and” for “L33L/F, K45I, V82L,”; format: functional; method in brief: as §2
[4] = tested on: Human immunodeficiency virus 1; assay: Antiviral activity against HIV1 isolate 11 infected in human MT4 cells obtained from protease inhibitor-resistant patient harboring protease L10I, I15V, K20R, E21Q, E35D, M36I, N37D, R41K, M46L, I54V, I62V, L63P, A71V, T74D, P79A, V82T, I84V, I85V, L90M, I93L mutation derived from viral passages with Lopinavir assessed as reduction in viral cytopathogenicity treated 1 hr post infection measured …; format: functional
[5] = tested on: Human immunodeficiency virus 1; assay: Antiviral activity against HIV1 isolate 13 infected in human MT4 cells obtained from protease inhibitor-resistant patient harboring protease L10I, K14R, L33F, E34Q, R41K, K45R, M46I, I50V, K55R, L63P, A71V, G73T, V77I, V82A, L90M, I93L mutation derived from viral passages with Lopinavir assessed as reduction in viral cytopathogenicity treated 1 hr post infection measured 5 days post infection by …; format: functional
[6] = tested on: Human immunodeficiency virus 1; assay: Antiviral activity against HIV1 B26 infected in human MT4 cells harboring protease L33F, K45I, M46I, I50V, I54V, A71V, and V82F mutation derived from viral passages with Lopinavir assessed as reduction in viral cytopathogenicity treated 1 hr post infection measured 5 days post infection by MTT assay; format: functional, organism-based; settings: Human immunodeficiency virus 1, B26, MT4
Method in brief: (§3)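 For the assay, 10⁶ MT-4 cells were infected at MOI 0.003, washed after 1 h, and plated at 10⁴ cells/well with eight serial compound dilutions in triplicate (0.5% DMSO final). MTT cytopathic read-out at day 5; EC50 from dose-response fitting.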

[7] = tested on: Human immunodeficiency virus 1; assay: Antiviral activity against HIV1 isolate 12 infected in human MT4 cells obtained from protease inhibitor-resistant patient harboring protease L10I, I13V, K20I, E35D, M36I, M46I, I50V, I54V, R57K, I62V, L63P, A71V, V82A, L89V, L90M, Q92K mutation derived from viral passages with Lopinavir assessed as reduction in viral cytopathogenicity treated 1 hr post infection measured 5 days post infection by …; format: functional
[8] = tested on: Human immunodeficiency virus 1; assay: Antiviral activity against HIV1 isolate 5 infected in human MT4 cells obtained from protease inhibitor-resistant patient harboring protease L10F, I15V, M46I, L63P, A71V, I72L, V82T, I84V, I85V, L90M mutation derived from viral passages with Lopinavir assessed as reduction in viral cytopathogenicity treated 1 hr post infection measured 5 days post infection by MTT assay relative to wild type HIV1 …; format: functional
[9] = tested on: Human immunodeficiency virus 1; assay: (§4) Antiviral activity against HIV1 RF infected in human MT4 cells derived from 6 viral passages with 16 nM A-790742 harboring wild-type protease assessed as reduction in viral cytopathogenicity treated 1 hr post infection measured 5 days post infection by MTT assay relative to wild type HIV1 RF; format: functional; method in brief: as §2
[10] = tested on: Human immunodeficiency virus 1; assay: Antiviral activity against HIV1 P15 infected in human MT4 cells derived from viral passages with A-790742 harboring protease L33L/F, K45I, V82L, and I84V mutation assessed as reduction in viral cytopathogenicity treated 1 hr post infection measured 5 days post infection by MTT assay relative to wild type HIV1 pNL4-3; format: functional; method in brief: as §3
[11] = tested on: Human immunodeficiency virus 1; assay: Antiviral activity against HIV1 isolate 8 infected in human MT4 cells obtained from protease inhibitor-resistant patient harboring protease L10I, I13V, L33F, E34Q, R41K, M46I, I54V, K55R, R57K, Q58E, I62V, L63P, A71V, I72I/T, G73S, V82A, I84V, L90M mutation derived from viral passages with Lopinavir assessed as reduction in viral cytopathogenicity treated 1 hr post infection measured 5 days post …; format: functional
[12] = tested on: Human immunodeficiency virus 1; assay: as §4, with “13” for “6”, “340” for “16”, “harboring” for “harboring wild-type”, “protease M46I, L63P, A71V, V82G mutation” for “protease”; format: functional; method in brief: as §2
[13] = tested on: Human immunodeficiency virus 1; assay: Antiviral activity against HIV1 clone2 infected in HEK293 cells harboring A-790742-selected protease V82L mutation assessed as reduction in viral replication by luciferase reporter gene assay relative to wild type HIV1 pNL4-3; format: functional
Method in brief: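 Single-cycle assay: HEK-293 cells were cotransfected with luciferase-reporter HIV-1 protease clones plus a VSV-G expression vector. After 4 h, cells were replated at 2 × 10⁴/well over serial inhibitor dilutions in triplicate. Pseudovirus collected at 48 h infected fresh HEK-293 (10⁴/well). Luciferase read 48 h later gave % inhibition versus untreated and EC50. Fold change against WT pNL4-3-Luc (clones 1-4) or RF-Luc (clone 5) is the mean of three experiments.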

## COC(=O)N[C@H](C(=O)N[C@H](Cc1ccc(-c2ccccn2)cc1)C[C@H](O)[C@H](Cc1ccccc1)NC(=O)[C@@H](N1CCN(Cc2cccc(C(C)(C)O)n2)C1=O)C(C)(C)C)C(C)(C)C
[1]
  Ratio EC50: 186.7
[2]
  Ratio EC50: 133.3
[3]
  Ratio EC50: 26.7
[4]
  Ratio EC50: 11
[5]
  Ratio EC50: 2
[6]
  EC50: 0.022 µM
[7]
  Ratio EC50: 1
[8]
  Ratio EC50: 2
[9]
  Ratio EC50: 3.2
[10]
  Ratio EC50: 29
[11]
  Ratio EC50: 4
[12]
  Ratio EC50: 68
[13]
  Ratio EC50: 22

Reference: ChEMBL document CHEMBL1255290, “Characterization of a novel human immunodeficiency virus type 1 protease inhibitor, A-790742” (Antimicrob Agents Chemother, 2008)
